# In ChEMBL document CHEMBL1138222, “9-Benzylidene-naphtho[2,3-b]thiophen-4-ones as novel antimicrotubule agents-synthesis, antiproliferative activity, and inhibition of tubulin polymerization” (J Med Chem, 2006):
# Columns and labels:
# [1] = Cell cycle arrest in KB/HeLa cells by accumulation at S phase at 31.6 nM; format: functional, cell-based; conditions: Homo sapiens
# How it was run: (§1)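 Subconfluent KB/HeLa cells were treated with a concentration series for 24 h at 37 °C, then detached and fixed in 70% ethanol. DNA was stained with propidium iodide alongside RNase digestion and measured by flow cytometry. Phase fractions came from cell-cycle modelling software, and IC50 from nonlinear regression.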
# [2] = Cell cycle arrest in KB/HeLa cells by accumulation at G2/M phase at 100 nM; format: functional, cell-based; conditions: Homo sapiens; how it was run: as §1
# [3] = Cell cycle arrest in KB/HeLa cells by accumulation at G1 phase at 100 nM; format: functional, cell-based; conditions: Homo sapiens; how it was run: as §1
# cells = conditions: Rattus norvegicus, LT12, 48 h
# [4] = Cell cycle arrest in KB/HeLa cells by accumulation at G1 phase at 316 nM; format: functional, cell-based; conditions: Homo sapiens; how it was run: as §1
# MDR = assay: Antiproliferative activity against LT12 MDR cells by XTT assay after 48 hrs; format: functional, cell-based; conditions: Rattus norvegicus
# How it was run: (§2)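 Tumour cell lines were seeded at 1 × 10^3 to 8 × 10^4 cells/well for logarithmic growth and exposed to a concentration series for 48 h. Proliferation was read as cellular metabolic activity by XTT. IC50 came from dose-response curves by nonlinear regression, with at least two replicates.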
# [5] = Cell cycle arrest in KB/HeLa cells by accumulation at G2/M phase at 3.16 nM; format: functional, cell-based; conditions: Homo sapiens
# [6] = Cell cycle arrest in KB/HeLa cells by accumulation at G2/M phase at 10 nM; format: functional, cell-based; conditions: Homo sapiens; how it was run: as §1
# [7] = Cell cycle arrest in KB/HeLa cells by accumulation at G2/M phase at 31.6 nM; format: functional, cell-based; conditions: Homo sapiens; how it was run: as §1
# L1210 [8] = assay: Antiproliferative activity against L1210 VCR cells by XTT assay after 48 hrs; format: functional, cell-based; conditions: Mus musculus, L1210, 48 h; how it was run: as §2
# P388 [9] = assay: Antiproliferative activity against P388 cells by XTT assay after 48 hrs; format: functional, cell-based; conditions: Mus musculus, P388, 48 h; how it was run: as §2
# [10] = Cell cycle arrest in KB/HeLa cells by accumulation at S phase at 316 nM; format: functional, cell-based; conditions: Homo sapiens; how it was run: as §1
# [11] = Cell cycle arrest in KB/HeLa cells by accumulation at G1 phase at 31.6 nM; format: functional, cell-based; conditions: Homo sapiens; how it was run: as §1
# [12] = Cell cycle arrest in KB/HeLa cells by accumulation at G1 phase at 1 nM; format: functional, cell-based; conditions: Homo sapiens; how it was run: as §1
# [13] = Cell cycle arrest in KB/HeLa cells by accumulation at G2/M phase; format: functional, cell-based; conditions: Homo sapiens; how it was run: as §1
# P388 [14] = assay: Antiproliferative activity against P388 ADR cells by XTT assay after 48 hrs; format: functional, cell-based; conditions: Mus musculus, P388, 48 h; how it was run: as §2
# L1210 [15] = assay: Antiproliferative activity against L1210 cells by XTT assay after 48 hrs; format: functional, cell-based; conditions: Mus musculus, L1210, 48 h; how it was run: as §2
# [16] = Cell cycle arrest in KB/HeLa cells by accumulation at S phase at 3.16 nM; format: functional, cell-based; conditions: Homo sapiens; how it was run: as §1
# [17] = Antiproliferative activity against KB/HeLa cells by XTT assay after 48 hrs; format: functional, cell-based; conditions: Homo sapiens; how it was run: as §2
# [18] = Cell cycle arrest in KB/HeLa cells by accumulation at S phase at 100 nM; format: functional, cell-based; conditions: Homo sapiens; how it was run: as §1
# [19] = Cell cycle arrest in KB/HeLa cells by accumulation at G1 phase at 10 nM; format: functional, cell-based; conditions: Homo sapiens; how it was run: as §1
# RKO = assay: Antiproliferative activity against RKO cells with ectopic-induced p27kip1-expression by XTT assay after 48 hrs; format: functional, cell-based; conditions: Homo sapiens
# How it was run: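 RKO colon adenocarcinoma cells carry an ecdysone-inducible p27kip1 vector. On day 1 they were plated with 3 µM ponasterone A (induced, 2 × 10^4 cells/well) or without it (not induced, 6 × 10^3 cells/well) and held 24 h at 37 °C. Compound or DMSO control was then added for 48 h at 37 °C, followed by a standard XTT read-out.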
# [20] = Cell cycle arrest in KB/HeLa cells by accumulation at G1 phase at 3.16 nM; format: functional, cell-based; conditions: Homo sapiens; how it was run: as §1
# [21] = Cell cycle arrest in KB/HeLa cells by accumulation at G2/M phase at 316 nM; format: functional, cell-based; conditions: Homo sapiens; how it was run: as §1
# [22] = Cell cycle arrest in KB/HeLa cells by accumulation at S phase at 1 nM; format: functional, cell-based; conditions: Homo sapiens; how it was run: as §1
# [23] = Cell cycle arrest in KB/HeLa cells by accumulation at S phase at 10 nM; format: functional, cell-based; conditions: Homo sapiens; how it was run: as §1
# [24] = Cell cycle arrest in KB/HeLa cells by accumulation at G2/M phase at 1 nM; format: functional, cell-based; conditions: Homo sapiens; how it was run: as §1
# K562 = assay: Antiproliferative activity against human K562 cell line; format: functional, cell-based
# Tubulin = Tubulin (Sus scrofa, UniProt P02554+P02550); assay: Inhibition of tubulin polymerization in porcine brain
# [25] = Cell cycle arrest in KB/HeLa cells by accumulation at G2/M phase at 0.1 nM; format: functional, cell-based; conditions: Homo sapiens; how it was run: as §1
# [26] = Cell cycle arrest in KB/HeLa cells by accumulation at S phase at 0.3 nM; format: functional, cell-based; conditions: Homo sapiens; how it was run: as §1
# [27] = Cell cycle arrest in KB/HeLa cells by accumulation at G1 phase at 0.1 nM; format: functional, cell-based; conditions: Homo sapiens; how it was run: as §1
# [28] = Cell cycle arrest in KB/HeLa cells by accumulation at G2/M phase at 0.3 nM; format: functional, cell-based; conditions: Homo sapiens; how it was run: as §1
# [29] = Cell cycle arrest in KB/HeLa cells by accumulation at G1 phase at 0.3 nM; format: functional, cell-based; conditions: Homo sapiens; how it was run: as §1
# [30] = Cell cycle arrest in KB/HeLa cells by accumulation at S phase at 0.1 nM; format: functional, cell-based; conditions: Homo sapiens; how it was run: as §1
smiles,measurement,setting,value
COC(=O)Nc1nc2cc(C(=O)c3cccs3)ccc2[nH]1 [NOCODAZOLE],Activity,[1],25.7%
same,Activity,[2],51.4%
same,Activity,[3],22.3%
same,IC50,cells,40 nM
same,Activity,[4],0.9%
same,IC50,MDR,70 nM
same,Activity,[5],10.6%
same,Activity,[6],10%
same,Activity,[7],9.9%
same,IC50,L1210 [8],90 nM
same,IC50,P388 [9],80 nM
same,Activity,[10],6%
same,Activity,[11],64.4%
same,Activity,[12],65.2%
same,EC50,[13],91 nM
same,IC50,P388 [14],170 nM
same,IC50,L1210 [15],50 nM
same,Activity,[16],24.8%
same,IC50,[17],140 nM
same,Activity,[18],26.1%
same,Activity,[19],64.2%
same,IC50,RKO,> 10000 nM
same,Activity,[20],64.6%
same,Activity,[21],93.2%
same,Activity,[22],23.6%
same,Activity,[23],25.7%
same,Activity,[24],11.1%
CC(=O)O[C@H]1C(=O)[C@@]2(C)[C@H]([C@H](OC(=O)c3ccccc3)[C@]3(O)C[C@H](OC(=O)[C@H](O)[C@@H](NC(=O)c4ccccc4)c4ccccc4)C(C)=C1C3(C)C)[C@]1(OC(C)=O)CO[C@@H]1C[C@@H]2O [PACLITAXEL],Activity,[1],49.9%
same,Activity,[2],87.8%
same,Activity,[3],1.2%
same,Activity,[4],0.3%
same,IC50,MDR,400 nM
same,Activity,[5],9.4%
same,Activity,[6],8.5%
same,Activity,[7],19%
same,IC50,L1210 [8],> 5000 nM
same,IC50,P388 [9],40 nM
same,Activity,[10],8.9%
same,Activity,[11],31.1%
same,Activity,[12],63.2%
same,EC50,[13],49 nM
same,IC50,P388 [14],> 5000 nM
same,Activity,[16],27%
same,IC50,[17],10 nM
same,Activity,[18],11%
same,Activity,[19],64.8%
same,IC50,RKO,> 3000 nM
same,Activity,[20],63.6%
same,Activity,[21],90.8%
same,Activity,[22],26.7%
same,Activity,[23],26.6%
same,Activity,[24],10.1%
O=C1c2ccccc2/C(=C/c2cc(Br)c(O)c(Br)c2)c2sccc21,IC50,K562,6690 nM
O=C1c2ccccc2/C(=C/c2c[nH]c3ccccc23)c2sccc21,IC50,K562,720 nM
same,IC50,Tubulin,2800 nM
COc1ccc(CC(=O)Oc2c3ccccc3cc3sccc23)cc1,IC50,K562,15000 nM
same,IC50,Tubulin,> 10000 nM
COc1ccc(COc2c3ccccc3cc3sccc23)cc1OC,IC50,K562,900 nM
same,IC50,Tubulin,3980 nM
CC[C@]1(O)C[C@H]2CN(CCc3c([nH]c4ccccc34)[C@@](C(=O)OC)(c3cc4c(cc3OC)N(C=O)[C@H]3[C@@](O)(C(=O)OC)[C@H](OC(C)=O)[C@]5(CC)C=CCN6CC[C@]43[C@@H]65)C2)C1 [VINCRISTINE],Activity,[25],11.1%
same,Activity,[1],7.2%
same,Activity,[2],95.1%
same,Activity,[3],0.2%
same,Activity,[26],24%
same,Activity,[4],0.2%
same,Activity,[5],65.8%
same,Activity,[6],86.7%
same,Activity,[7],92.6%
same,Activity,[10],5.9%
same,Activity,[11],1%
same,Activity,[12],53.7%
same,Activity,[27],61.2%
same,Activity,[28],11.7%
same,EC50,[13],2.4 nM
same,Activity,[29],64.5%
same,Activity,[30],27.7%
same,Activity,[16],26%
same,Activity,[18],4.8%
same,Activity,[19],0.5%
same,Activity,[20],6.5%
same,Activity,[21],93.8%
same,Activity,[22],28.3%
same,Activity,[23],13.1%
same,Activity,[24],17.2%
O=[N+]([O-])c1ccc(COc2c3ccccc3cc3sccc23)cc1,IC50,K562,3130 nM
COc1ccc(/C=C2/c3ccccc3C(=O)c3ccsc32)cc1,IC50,K562,440 nM
same,IC50,Tubulin,3300 nM
O=C1c2ccccc2/C(=C/c2ccc(O)cc2)c2sccc21,IC50,K562,810 nM
COc1cc(COc2c3ccccc3cc3sccc23)cc(OC)c1OC,IC50,K562,8950 nM
same,IC50,Tubulin,> 10000 nM
O=C1c2ccccc2/C(=C/c2ccc([N+](=O)[O-])cc2)c2sccc21,IC50,K562,720 nM
same,IC50,Tubulin,> 10000 nM
O=C1c2ccccc2/C(=C/c2ccc(O)c(O)c2)c2sccc21,IC50,K562,270 nM
COc1cc(/C=C2/c3ccccc3C(=O)c3ccsc32)ccc1O,IC50,K562,100 nM
same,IC50,Tubulin,880 nM
COc1ccc(CCC(=O)Oc2c3ccccc3cc3sccc23)cc1,IC50,K562,> 90000 nM
O=C1c2ccccc2/C(=C/c2cc(Cl)cc(Cl)c2)c2sccc21,IC50,K562,420 nM
